Hit rate of the full screen: of about 360,000 compounds, about 3,600 (1%) were called active. The entries come from a sample that favours actives as a whole. A number with no mark means an inactive call.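 The calls were made as follows: active = activation above the mean activation of all test compounds in the run plus 3 SD (cut at about 38% in these data); inactive = the rest.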

This is an account of results in PubChem BioAssay AID624467 (The Scripps Research Institute Molecular Screening Center, 2012).

Trace amine-associated receptor 1 (Homo sapiens), sequence (Q96RJ0 whole entry, looked up): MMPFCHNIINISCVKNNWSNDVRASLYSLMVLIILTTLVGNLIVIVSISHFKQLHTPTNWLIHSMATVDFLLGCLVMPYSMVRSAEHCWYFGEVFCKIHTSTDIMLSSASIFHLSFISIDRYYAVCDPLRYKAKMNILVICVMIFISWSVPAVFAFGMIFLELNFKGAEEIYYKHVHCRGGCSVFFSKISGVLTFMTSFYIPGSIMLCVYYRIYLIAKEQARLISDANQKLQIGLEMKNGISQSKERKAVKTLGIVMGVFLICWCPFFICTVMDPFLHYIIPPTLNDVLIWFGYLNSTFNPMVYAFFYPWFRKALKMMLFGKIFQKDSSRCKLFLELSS

The test addresses Trace amine-associated receptor 1 (Homo sapiens) (UniProt Q96RJ0). The test is described as follows: activators of TAAR1 calcium mobilization – Fluo-8 calcium fluorescence, CHO RD-HGA16 cells, primary screen (AID 624467). To be noted: CHO RD-HGA16 TAAR1, Fluo-8 calcium fluorescence; at 3 µM; active compounds read high; vehicle wells 0%, saturating PEA agonist 100%. In a few lines: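 Assay system: CHO-derived RD-HGA16 cells with stable Gα16 and human TAAR1; timing: 17-24 h seeding, 75 min 37 °C dye, 30 min RT; read-out: % activation from peak over basal fluorescence ratio, DMSO-to-PEA scaled; measured by: kinetic Fluo-8 calcium fluorescence; benchmarks: low control DMSO, high control PEA (EC100); doses: 3 µM single concentration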
A general note: Calcium assays in cells follow changes in intracellular calcium, usually with a dye or a luminescent sensor.
`O=C(CN1CCc2ccccc21)NC(c1ccccc1)c1ccccc1`: the activation is -0.06%.
Take `COc1ccc(C(C(=O)Nc2c(C)cccc2C)N2CCN(c3ccc(C)cc3)CC2)cc1` (centres undefined): the activation was 5.99%.
Then `Cc1ccc(NC(=S)Nc2ncccc2C)c(C)c1`, with -3.17%.
On to `[2H]C(CCOS(N)(=O)=O)c1ccccc1` (centres undefined), for which the activation was -0.46%.
Then `N#Cc1ccc(-c2nc3cc(C#N)c(C#N)cc3nc2-c2ccccc2)cc1C#N`, with 2.52%; and `COc1ccc(C(=O)NC(=S)NNC(=O)c2c(-c3ccccc3)noc2C)cc1`, with 120% (active); and `Cn1nccc1NC(=O)CC(CC(=O)O)c1ccccc1` (centres undefined), with 1.46%.
Regarding `CN[C@H]1C[C@H]2c3[nH]c4c(-c5ccccc5)cccc4c3CCN2C(=O)[C@H]1[C@H](C)O`, the activation was 4.95%.
The figure for `CCCC1CCC(=NNC(=S)NCCc2ccccc2)CC1` (centres undefined) is 54.9% (active); for `O=C(NCC(c1ccco1)N1CCc2ccccc2C1)c1ccccc1Cl` (centres undefined) it is 12.4%.
Then `O=C(COC(=O)c1ncc(Cl)c(Cl)c1Cl)NNC(=O)c1ccccc1`, with 4.83%; and `CCCOc1ccc(F)cc1-c1cc(C(=O)NCc2ccc(F)cc2)[nH]n1`, with 3.61%; and `COC(=O)N1Cc2ccnnc2CC1c1ccccc1Br` (centres undefined), with 0.4%.
As for `CCCc1nc2c(c(=O)c3ccccc3n2C)c(=O)n1C1CCCCCC1`, the activation is 46.7% (active).
Then `O=c1cnnc(Nc2ccccc2F)[nH]1`, with 19.6%; and `CCCCCCn1c(CN2CCCC(C)C2)nc2c1c(=O)n(C)c(=O)n2C` (centres undefined), with 0.08%; and `NC1=NC(c2ccc([N+](=O)[O-])cc2)N(c2ccc(F)cc2)C(N)=N1` (centres undefined), with 2.32%.
Then `CCCCN1C(=O)C(CC(=O)NC(c2ccccc2)c2ccccc2)CC(C(=O)N2CCOCC2)=C1C` (centres undefined), with 0.19%.
Regarding `Nc1ccn([C@@H]2O[C@H](C(=O)N[C@H]3CCCCNC3=O)[C@@H](O)[C@H]2O)c(=O)n1`, the activation was -0.44%.
Then `CCCCCc1c(Cc2ccccc2)ncn1CCc1ccccc1OC`, with 62.8% (active); and `CN(c1cccc(NC(=O)c2ccc(CN3CCc4ccccc4C3)cc2)c1)S(C)(=O)=O`, with 7.79%; and `Nc1nonc1-n1nnc(C(=O)N/N=C/c2ccc(Cl)cc2)c1-c1ccc2c(c1)OCO2`, with 133% (active).
The figure for `CCOC(=O)N(C)c1c(CC)nc2c(OCc3ccccc3C(=O)OC)cccn12` is 0.97%; for `CCCNC(=O)C1(C)CCN(Cc2ccc(Cl)c(Cl)c2)C1` (centres undefined) it is 1.99%.
Then `CCN(CC)C(=O)CCC(=O)Nc1ccc(C(=O)OC)cc1`, with 4.26%.
For the molecule `O=C(NCc1ccccc1)[C@H]1CCCN1C(=O)[C@H]1CCCN1C(=O)N1CCOCC1`, the activation was 1.52%.
For `C[C@H](CO)N1C[C@H](C)[C@@H](CN(C)C(=O)Nc2ccccc2F)OCc2cn(nn2)CCCC1=O`, the activation is 0.9%.
The figure for `CCCSc1nc2c(c(=O)n(C)c(=O)n2C)n1Cc1ccc(C)cc1` is 52.6% (active); for `CCOC(=O)CNC(=O)N(C)[C@H]1C[C@H]2c3[nH]c4c(-c5ccc6c(c5)OCO6)cccc4c3CCN2C(=O)[C@H]1[C@H](C)O` it is 11.6%.
As for `Cc1ccc(CNC(=O)Nc2nnc([C@H]3C[C@H](O)[C@@H](CO)O3)s2)cc1`, the activation was 0.94%.
Then `COc1ccc(C2/C=C\CN(CC(C)C)CC(=O)N2Cc2ccc(F)cc2)cc1` (centres undefined), with -1.75%; and `Cc1ccn2c(=O)c(C(=O)NCCC3=CCCCC3)c(O)nc2c1`, with 75.2% (active).
Turning to `CC(C)C(=O)Nc1nnc(SCC(=O)N2C(C)CCCC2C)s1` (centres undefined), the activation is 2.6%.
The figure for `CC(C)CCNC(=O)Cn1c(=O)oc2cc(S(=O)(=O)N3CC(C)CC(C)C3)ccc21` (centres undefined) is 4.15%; for `O=c1[nH]c(-c2ccccc2)cn1C1CCN(Cc2ccc(-c3nc4ccc(F)cc4nc3-c3ccccc3)cc2)CC1` it is 2.82%.
With `C#CCN([C@@H](C)C(=O)OCC)S(=O)(=O)c1ccc(Br)cc1F`, the activation was -2.1%.
Then `C[C@@H]1CN([C@H](C)CO)C(=O)CCCn2cc(nn2)CO[C@H]1CN(C)C(=O)Nc1ccc(N2CCCCC2)cc1`, with 0.76%; and `NC(N)=Nc1nc2ccc(Br)cc2c(=O)[nH]1`, with 10.5%.
Then `CC(C)(C)CC(=O)Nc1nc(C(N)Cc2ccc(C(F)(F)F)cc2)cs1` (centres undefined), with 63.4% (active); and `CCN(CC)CCCC(C)n1c2nc(=O)[nH]c(=O)c-2nc2cc(Cl)ccc21` (centres undefined), with 244% (active); and `COc1ccccc1CNC(=O)c1ccc(CS(=O)(=O)c2ccccc2)o1`, with 11.9%.
Then `CCOc1ccc(Nc2nc(Cc3nnc(SCC(=O)NC4CCCC4)n3C)cs2)cc1`, with 11.9%.
Turning to `Cc1ccc2nc(-c3ccc(CN4CCC(n5cc(-c6ccccc6)[nH]c5=O)CC4)cc3)c(-c3ccccc3)nc2c1`, the activation was 1.53%.
For `O=c1cnnc(Nc2ccccc2)[nH]1`, the activation was 53% (active).
Then `Cc1ccc(C)c(CN2CCC(CNC(=O)Nc3ccc(C)c(F)c3)CC2)c1`, with 2.76%; and `O=C(NCc1ccc(F)cc1)C1CCC(CNc2c(N3CCOCC3)c(=O)c2=O)CC1` (centres undefined), with 0.31%; and `COc1ccc(NC(=O)c2sc(N3CCOCC3)nc2-c2ccccc2)c(OC)c1`, with -1.31%.
The figure for `NS(=O)(=O)c1ccc(NC(=S)N2CCCC2)cc1` is 0.52%; for `O=C(C1CCN(c2nnc(-n3cccc3)s2)CC1)N1CCc2ccccc2C1` it is 40.9% (active).
For `CC/C(=C(/c1ccccc1)c1ccc(OCC[N+](C)(C)C)cc1)c1ccccc1`, the activation is 13.5%.
The figure for `Cc1ccc(C2NC(C(=O)O)CS2)cc1` (centres undefined) is 6.54%.
As for `Cc1nc(C(=O)Nc2ccc(Cl)cc2)sc1C1(C)CC(c2ccccc2)=NO1` (centres undefined), the activation was 5.24%.
For the molecule `Cc1ccc(CNC(=O)Cn2cnc(S(=O)(=O)N3CCCCC3)c2)o1`, the activation was 1.59%.
The figure for `COC(=O)[C@]12C[C@H](CC(=O)NCc3ccc(OC)c(OC)c3)C(=O)N(Cc3ccccc3)C1=C[C@H](C(C)C)O[C@@H]2C1CC1` is -0.82%.
